Data taken from ChEMBL document CHEMBL4000161, “Rearranged 6/6/5/6-Fused Triterpenoid Acids from the Stems of Kadsura coccinea” (J Nat Prod, 2016).
pIC50: −log10 of the molar value.

Columns and labels:
Format in all cases: functional, cell-based
HeLa = assay: Cytotoxicity against human HeLa cells assessed as decrease in cell viability after 48 hrs by MTS assay
Procedure, shortened: (§1)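 Cells kept in RPMI-1640 or DMEM with 10% FBS, 37 °C, 5% CO2. Seeded at 1 × 10^5 cells/mL; adherent lines left 12 h to attach, suspension cells (HL-60) seeded just before dosing. Triplicate wells at various concentrations for 48 h; MTS then 4 h at 37 °C; lysis in 20% SDS/50% DMF; OD 490 nm. IC50 by Reed and Muench method.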

A549 = assay: Cytotoxicity against human A549 cells assessed as decrease in cell viability after 48 hrs by MTS assay; conditions: A549, 48 h; procedure, shortened: as §1
HL-60 = assay: Cytotoxicity against human HL60 cells assessed as decrease in cell viability after 48 hrs by MTS assay; conditions: HL-60, 48 h; procedure, shortened: as §1
SW480 = assay: Cytotoxicity against human SW480 cells assessed as decrease in cell viability after 48 hrs by MTS assay; conditions: SW480, 48 h; procedure, shortened: as §1
SMMC-7721 = assay: Cytotoxicity against human SMMC7721 cells assessed as decrease in cell viability after 48 hrs by MTS assay; conditions: SMMC-7721, 48 h; procedure, shortened: as §1
MCF7 = assay: Cytotoxicity against human MCF7 cells assessed as decrease in cell viability after 48 hrs by MTS assay; conditions: MCF7, 48 h; procedure, shortened: as §1

Row | Compound | pIC50 (HeLa) | pIC50 (A549) | pIC50 (HL-60) | pIC50 (SW480) | pIC50 (SMMC-7721) | pIC50 (MCF7)
1 | C=C1[C@@H]([C@H](C)CC/C=C(/C)C(=O)O)CC[C@@]2(C)C3=CC[C@H]4C(C)(C)C(=O)CC[C@]4(C)[C@@H]3C[C@@H]12 | < 5.00 | < 5.00 | < 5.00 | < 5.00 | < 5.00 | < 5.00
2 | C=C1[C@@H]([C@H](C)C[C@H]2C=C(C)C(=O)O2)CC[C@@]2(C)C3=CC[C@H]4C(C)(C)[C@H](O)CC[C@]4(C)[C@@H]3C[C@@H]12 | 4.91 | 4.57 | 4.98 | 4.70 | 4.60 | 4.81
3 | C=C1[C@@H]([C@H](C)C[C@@H]2C=C(C)C(=O)O2)CC[C@@]2(C)C3=CC[C@H]4C(C)(C)[C@H](O)CC[C@]4(C)[C@@H]3C[C@@H]12 | 4.73 | < 4.40 | 5.13 | 4.59 | < 4.40 | 4.87
4 | C=C1[C@@H]([C@H](C)CC/C=C(/C)C(=O)O)CC[C@@]2(C)C3=CC[C@H]4C(C)(C)[C@H](O)CC[C@]4(C)[C@@H]3C[C@@H]12 | < 5.00 | < 5.00 | < 5.00 | < 5.00 | < 5.00 | < 5.00
5 | C=C1[C@@H]([C@H](C)CC/C=C(/C)C(=O)O)CC[C@@]2(C)C3=CC[C@H]4C(C)(C)[C@@H](O)CC[C@]4(C)[C@@H]3C[C@@H]12 | < 5.00 | < 5.00 | < 5.00 | < 5.00 | < 5.00 | < 5.00
6 | CC(=O)O[C@H]1C(=O)[C@@]2(C)[C@H]([C@H](OC(=O)c3ccccc3)[C@]3(O)C[C@H](OC(=O)[C@H](O)[C@@H](NC(=O)c4ccccc4)c4ccccc4)C(C)=C1C3(C)C)[C@]1(OC(C)=O)CO[C@@H]1C[C@@H]2O [PACLITAXEL] | > 8.10 | > 8.10 | > 8.10 | > 8.10 | > 8.10 | > 8.10
7 | CC(=O)O[C@@H]1CC[C@]2(C)[C@@H]3C[C@H]4C(CO)=C([C@H](C)CC/C=C(/C)C(=O)O)CC[C@@]4(C)C3=CC[C@H]2C1(C)C | < 5.00 | < 5.00 | < 5.00 | < 5.00 | < 5.00 | < 5.00
8 | CC(=O)O[C@@H]1CC[C@]2(C)[C@@H]3CC4=C(CO)[C@@H]([C@H](C)CC/C=C(/C)C(=O)O)CC[C@@]4(C)C3=CC[C@H]2C1(C)C | < 5.00 | < 5.00 | < 5.00 | < 5.00 | < 5.00 | < 5.00
9 | C=C1[C@@H]([C@H](C)CC/C=C(/C)C(=O)O)CC[C@]2(C)[C@H]1C[C@H]1[C@@]3(C)CCC(=O)C(C)(C)[C@@H]3C[C@@H]3O[C@@]312 | < 5.00 | < 5.00 | < 5.00 | < 5.00 | < 5.00 | < 5.00
10 | CC(=O)O[C@@H]1CC[C@]2(C)[C@@H]3C[C@H]4[C@@](C)(O)[C@@H]([C@H](C)CC/C=C(/C)C(=O)O)CC[C@@]4(C)C3=CC[C@H]2C1(C)C | < 5.00 | < 5.00 | < 5.00 | < 5.00 | < 5.00 | < 5.00
11 | CC(=O)O[C@@H]1CC[C@]2(C)[C@@H]3C[C@H]4C(C=O)=C([C@H](C)CC/C=C(/C)C(=O)O)CC[C@@]4(C)C3=CC[C@H]2C1(C)C | < 5.00 | < 5.00 | < 5.00 | < 5.00 | < 5.00 | < 5.00
12 | C/C(=C/CC[C@@H](C)C1=C(CO)[C@@H]2C[C@@H]3C(=CC[C@H]4C(C)(C)C(=O)CC[C@]34C)[C@]2(C)CC1)C(=O)O | < 5.00 | < 5.00 | < 5.00 | < 5.00 | < 5.00 | < 5.00
13 | C=C1[C@@H]([C@H](C)CC(=O)/C=C(\C)C(=O)O)CC[C@@]2(C)C3=CC[C@H]4C(C)(C)[C@H](OC(C)=O)CC[C@]4(C)[C@@H]3C[C@@H]12 | 5.11 | 4.89 | 5.51 | 5.22 | 4.94 | 5.34
14 | C=C1[C@@H]([C@H](C)CC/C=C(/C)C(=O)O)CC[C@@]2(C)C3=CC(=O)[C@H]4C(C)(C)[C@H](OC(C)=O)CC[C@]4(C)[C@@H]3C[C@@H]12 | < 5.00 | < 5.00 | < 5.00 | < 5.00 | < 5.00 | < 5.00
15 | C=C1[C@@H]([C@H](C)C[C@@H](O)/C=C(\C)C(=O)O)CC[C@@]2(C)C3=CC[C@H]4C(C)(C)[C@H](OC(C)=O)CC[C@]4(C)[C@@H]3C[C@@H]12 | < 5.00 | < 5.00 | < 5.00 | < 5.00 | < 5.00 | < 5.00
